In data set [1] the test system is Macrophage. Briefly: Inhibition of IL6 production in DsRed2-Leishmania donovani promastigote infected in C57BL/6 mouse macrophages after 72 hrs by ELISA. The class given is functional, cell-based. An outline of the steps: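 C57BL/6 bone marrow-derived macrophages (3.5×10^6 cells/well, quadruplicates) were infected with DsRed2-L. donovani promastigotes at 1:10 and treated for 72 h at 37 °C. Supernatant IL-6 was measured by ELISA and reported in pg/mL as mean ± SE.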
(An ELISA detects its analyte on a solid surface through an enzyme-linked reagent.)

Data set [2] has as its system Leishmania donovani. The data set is described as follows: Antileishmanial activity against DsRed2 expressing Leishmania donovani amastigotes assessed as parasite death after 72 hrs by flow cytometry.
Data set [3] can be described thus: Selectivity index, ratio of CC50 for BALB/c mouse peritoneal macrophages to IC50 for DsRed2-Leishmania donovani amastigotes. The class given is functional.
Data set [4] in a line: Cytotoxicity against BALB/c mouse peritoneal macrophages after 48 hrs by MTT assay. The settings on record: peritoneal macrophage cell. The format is cell-based. An outline of the steps: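 BALB/c peritoneal macrophages were seeded at 1×10^5 cells/well and exposed to 0.2 to 600 μM compound for 48 h at 37 °C under 5% CO2. Viability was read by MTT cleavage, with formazan extracted in 10% SDS for 18 h at 24 °C and absorbance read at 570 nm.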
For orientation: Tetrazolium assays rely on reduction of a dye to a coloured formazan, in cell work by metabolically active cells.

Data set [5] relates to Leishmania donovani. The data set is described as follows: Antileishmanial activity against DsRed2 expressing Leishmania donovani promastigote assessed as parasite death after 48 hrs by flow cytometry. The class given is functional, organism-based.
The nature of data set [6]: Induction of NO production in C57BL/6 mouse macrophages after 72 hrs by Griess assay. As to conditions: macrophage. On the technique in general: The Griess reaction detects nitrite, a stable product of nitric oxide.

This is an account of results in ChEMBL document CHEMBL3576766, “Immunomodulatory and Antileishmanial Activity of Phenylpropanoid Dimers Isolated from Nectandra leucantha” (J Nat Prod, 2015).

Active and inactive are the calls of the source. No cut-off for these calls is given here.

What is called IC50 is the concentration needed to halve the response being measured. By CC50 is commonly meant the concentration giving 50% cytotoxicity. A high value points to better tolerance by the cells. As to `C=CCc1ccc(Oc2cc([C@H](O)C=C)cc(OC)c2O)c(OC)c1`, the inhibition entry in data set [1] is “Active”. In addition, the values for the IC50 in data set [2] and in data set [5] were 102 µM and “Not Active”, respectively. Also, the “Ratio CC50/IC50” value in data set [3] is >2.9. The CC50 in data set [4] is > 292 µM. The Activity entry in data set [6] is listed as “Non-toxic”.
With SODIUM ANTIMONY GLUCONATE, in data set [4], the midpoint of cytotoxicity, the CC50, lay at 53.4 µM. Besides, the IC50 in data set [5] (read-out: IC50) is 307 µM.
